The source made the active and inactive calls. The calls are words filed in the database; no cut-off is given here.
Columns and labels:
[1] = tested on: HeLa; assay: Cell cycle arrest in human HeLa cells assessed as accumulation at G0/G1 phase at 21 uM after 72 hrs by propidium iodide staining -based flow cytometry (reference value: 66.9 %); type: functional
In short: (§1)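 HeLa seeded at 100 000 cells/well, treated next day with 0.78, 7 or 21 µM for 24, 48 or 72 h. Adherent plus floating cells collected, PBS-washed, fixed overnight in 70% ethanol at −20 °C, RNase A 30 µg/ml 1 h RT, propidium iodide 16.7 µg/ml 30 min dark; DNA content by flow cytometry, phase percentages including subG1 reported.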

[2] = tested on: HeLa; assay: Cell cycle arrest in human HeLa cells assessed as accumulation at G2/M phase at 0.78 uM after 24 hrs by propidium iodide staining -based flow cytometry (reference value: 11.7 %); type: functional; in short: as §1
[3] = Therapeutic index, ratio IC50 for cisplatin-resistant human CA3ST cells to IC50 for normal human fibroblasts; type: cell-based; conditions: read-out: Ratio IC50
In short: (§2)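 IC50 values came from an MTT assay. Cells were seeded at 3000 per well and dosed the next day, with each concentration in quadruplicate. After 72 h at 37 °C, MTT (20 µg/well) was added for 4 h; formazan was dissolved in DMSO and read at 545 nm. Each experiment was done three times. Normal skin fibroblasts were used at 32 and 36 population doublings. T.I. = tumor-cell IC50 / fibroblast IC50.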

[4] = tested on: SW480; assay: Cytotoxicity against human SW480 cells after 72 hrs by MTT assay; type: functional, cell-based; conditions: SW480, 72 h
In short: (§3)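 MTT assay: 3000 cells/well seeded, compound added next day, each concentration in quadruplicate, 72 h at 37 °C; medium replaced with 20 µg MTT/well for 4 h, formazan dissolved in DMSO, OD 545 nm. […] Fibroblasts: normal skin fibroblasts from donor, DMEM/10% FBS, used at 32 and 36 population doublings.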

[5] = Therapeutic index, ratio IC50 for human MIAPaCa2 cells to IC50 for normal human fibroblasts; type: cell-based, MIA PaCa-2; conditions: MIAPaCa2 cells versus normal human fibroblasts, read-out: Ratio IC50; in short: as §2
[6] = tested on: HeLa; assay: Induction of ER stress in human HeLa cells assessed as expression of CHOP and Grp78
[7] = tested on: HeLa; assay: Cell cycle arrest in human HeLa cells assessed as accumulation at subG1 phase at 0.78 uM after 72 hrs by propidium iodide staining -based flow cytometry (reference value: 7.2 %); type: functional; in short: as §1
[8] = tested on: HeLa; assay: Cell cycle arrest in human HeLa cells assessed as accumulation at subG1 phase at 21 uM after 24 hrs by propidium iodide staining -based flow cytometry (reference value: 9.4 %); type: functional; in short: as §1
[9] = tested on: HeLa; assay: Cell cycle arrest in human HeLa cells assessed as accumulation at G0/G1 phase at 0.78 uM after 72 hrs by propidium iodide staining -based flow cytometry (reference value: 66.9 %); type: functional; in short: as §1
[10] = tested on: HeLa; assay: Cell cycle arrest in human HeLa cells assessed as accumulation at G2/M phase at 21 uM after 72 hrs by propidium iodide staining -based flow cytometry (reference value: 9.7 %); type: functional; in short: as §1
[11] = Therapeutic index, ratio IC50 for human Hep2 cells to IC50 for normal human fibroblasts; type: cell-based, HEp-2; conditions: Hep2 cells versus normal human fibroblasts, read-out: Ratio IC50; in short: as §2
[12] = tested on: HeLa; assay: Cell cycle arrest in human HeLa cells assessed as accumulation at G0/G1 phase at 7 uM after 24 hrs by propidium iodide staining -based flow cytometry (reference value: 60.6 %); type: functional; in short: as §1
[13] = tested on: HeLa; assay: Cell cycle arrest in human HeLa cells assessed as accumulation at G2/M phase at 7 uM after 72 hrs by propidium iodide staining -based flow cytometry (reference value: 9.7 %); type: functional; in short: as §1
[14] = tested on: HeLa; assay: Cell cycle arrest in human HeLa cells assessed as accumulation at G0/G1 phase at 21 uM after 48 hrs by propidium iodide staining -based flow cytometry (reference value: 63.8 %); type: functional; in short: as §1
[15] = tested on: HeLa; assay: Induction of CHOP expression in human HeLa cells at 0.09 to 7 uM after 48 hrs by Western blot analysis; type: functional, cell-based
In short: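 Log-phase HeLa exposed to a concentration series for 48 h, or to 7 µM over a time course. Extracts resolved on 10% SDS gels, blotted to nitrocellulose, blocked 5% milk; anti-CHOP 1:1000 in 5% BSA overnight at 4 °C, HRP secondary 1:5000 2 h RT, ECL detection; ERK2 reprobe as loading control.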

[16] = tested on: HeLa; assay: Cell cycle arrest in human HeLa cells assessed as accumulation at subG1 phase at 7 uM after 48 hrs by propidium iodide staining -based flow cytometry (reference value: 8.5 %); type: functional; in short: as §1
[17] = tested on: HeLa; assay: Cytotoxicity against human HeLa cells after 72 hrs by MTT assay; type: functional, cell-based
[18] = Therapeutic index, ratio IC50 for human SW620 cells to IC50 for normal human fibroblasts; type: cell-based, SW-620; conditions: SW620 cells versus normal human fibroblasts, read-out: Ratio IC50; in short: as §2
[19] = tested on: MIA PaCa-2; assay: Cytotoxicity against human MIAPaCa2 cells after 72 hrs by MTT assay; type: functional, cell-based; conditions: MIA PaCa-2, 72 h; in short: as §3
[20] = tested on: HeLa; assay: Induction of Grp78 expression in human HeLa cells at 0.09 to 7 uM after 48 hrs by Western blot analysis; type: functional, cell-based
In short: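 Logarithmically growing HeLa cells were exposed to varying concentrations for 48 h, or to 7 µM for varying times. Cell extracts were run on 10% SDS gels and transferred to nitrocellulose. Membranes were blocked in 5% milk and probed with anti-Grp78 (1:1000, overnight, 4 °C), then an HRP secondary (1:5000, 2 h, RT). Detection was by ECL, with ERK2 reprobing as the loading control.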

[21] = tested on: HeLa; assay: Cell cycle arrest in human HeLa cells assessed as accumulation at G2/M phase at 7 uM after 48 hrs by propidium iodide staining -based flow cytometry (reference value: 9.9 %); type: functional; in short: as §1
[22] = tested on: HeLa; assay: Cell cycle arrest in human HeLa cells assessed as accumulation at S phase at 7 uM after 72 hrs by propidium iodide staining -based flow cytometry (reference value: 23.5 %); type: functional; in short: as §1
[23] = tested on: HeLa; assay: Cell cycle arrest in human HeLa cells assessed as accumulation at G2/M phase at 0.78 uM after 72 hrs by propidium iodide staining -based flow cytometry (reference value: 9.7 %); type: functional; in short: as §1
[24] = tested on: HeLa; assay: Cell cycle arrest in human HeLa cells assessed as accumulation at subG1 phase at 7 uM after 72 hrs by propidium iodide staining -based flow cytometry (reference value: 7.2 %); type: functional; in short: as §1
[25] = tested on: HeLa; assay: Cell cycle arrest in human HeLa cells assessed as accumulation at subG1 phase at 7 uM after 24 hrs by propidium iodide staining -based flow cytometry (reference value: 9.4 %); type: functional; in short: as §1
[26] = tested on: HeLa; assay: Cell cycle arrest in human HeLa cells assessed as accumulation at S phase at 21 uM after 24 hrs by propidium iodide staining -based flow cytometry(reference value: 27.7 %); type: functional; in short: as §1
[27] = tested on: HeLa; assay: Cell cycle arrest in human HeLa cells assessed as accumulation at subG1 phase at 0.78 uM after 48 hrs by propidium iodide staining -based flow cytometry (reference value: 8.5 %); type: functional; in short: as §1
[28] = tested on: HeLa; assay: Cell cycle arrest in human HeLa cells assessed as accumulation at S phase at 21 uM after 48 hrs by propidium iodide staining -based flow cytometry (reference value: 26.3 %); type: functional; in short: as §1

CC(=O)N(/N=N/c1ccc([N+](=O)[O-])cc1Cl)c1ccc([N+](=O)[O-])cc1Cl
Activity [1]: 79%
Activity [2]: 10.5%
selectivity ratio [3]: 0.045
IC50 [4]: 530 nM
selectivity ratio [5]: 0.037
Activity [6]: Active
Activity [7]: 17.6%
Activity [8]: 16.4%
Activity [9]: 59.1%
Activity [10]: 8.4%
selectivity ratio [11]: 0.044
Activity [12]: 69.3%
Activity [13]: 7.6%
Activity [14]: 73%
Activity [15]: Active
Activity [16]: 23.8%
IC50 [17]: 630 nM
selectivity ratio [18]: 0.032
IC50 [19]: 520 nM
Activity [20]: Active
Activity [21]: 9.6%
Activity [22]: 15.2%
Activity [23]: 8.4%
Activity [24]: 33%
Activity [25]: 13.2%
Activity [26]: 20.2%
Activity [27]: 15.8%
Activity [28]: 15.2%

— ChEMBL document CHEMBL1806465, “Synthesis and biological evaluation of 4-nitro-substituted 1,3-diaryltriazenes as a novel class of potent antitumor agents” (Eur J Med Chem, 2011)
